Data from ChEMBL document CHEMBL2311478, “Macrolactonolides: a novel class of anti-inflammatory compounds” (Bioorg Med Chem, 2013).
Calls of active or inactive are those of the source. The calls are words filed in the database; no cut-off is given here.

How the values were obtained:
[1] = Drug uptake in mouse J774A1 cells assessed as compound retention at 10 uM after 3 hrs by LC-MS/MS method; format: ADME, cell-based; conditions: j774.a1, 3 h
Method in brief: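 J774A.1 cells were loaded with 10 µM compound for 3 h in DMEM/25 mM Hepes, then incubated 3 h in fresh medium. Cells were washed, lysed in 0.5% Triton X-100 and analysed by LC–MS/MS. Retention is the percentage of the initially accumulated amount remaining. Triplicates, mean ± SD from one representative experiment.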

[2] = Drug uptake in mouse J774A1 cells at 10 uM after 3 hrs by LC-MS/MS method; format: ADME, cell-based; conditions: j774.a1, 3 h
Method in brief: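 Uptake in J774A.1 macrophages seeded two days before at 2 × 10^5 cells/well. Cells were exposed to 10 µM compound for 3 h in DMEM/25 mM Hepes without supplements, washed with ice-cold PBS and lysed in 0.5% Triton X-100. Lysate was measured by LC–MS/MS, using a cell volume of 1.68 µL per 10^6 cells. Result is the I/E ratio, with E taken as 10 µM.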

Glucocorticoid receptor [3] = biological target: T1, Glucocorticoid receptor (Homo sapiens, UniProt P04150); test: Displacement of [3H]-dexamethasone human glucocorticoid receptor alpha expressed in 293 MSR cells after 60 mins by scintillation counting; format: cell-based
T1 sequence (P04150 whole entry): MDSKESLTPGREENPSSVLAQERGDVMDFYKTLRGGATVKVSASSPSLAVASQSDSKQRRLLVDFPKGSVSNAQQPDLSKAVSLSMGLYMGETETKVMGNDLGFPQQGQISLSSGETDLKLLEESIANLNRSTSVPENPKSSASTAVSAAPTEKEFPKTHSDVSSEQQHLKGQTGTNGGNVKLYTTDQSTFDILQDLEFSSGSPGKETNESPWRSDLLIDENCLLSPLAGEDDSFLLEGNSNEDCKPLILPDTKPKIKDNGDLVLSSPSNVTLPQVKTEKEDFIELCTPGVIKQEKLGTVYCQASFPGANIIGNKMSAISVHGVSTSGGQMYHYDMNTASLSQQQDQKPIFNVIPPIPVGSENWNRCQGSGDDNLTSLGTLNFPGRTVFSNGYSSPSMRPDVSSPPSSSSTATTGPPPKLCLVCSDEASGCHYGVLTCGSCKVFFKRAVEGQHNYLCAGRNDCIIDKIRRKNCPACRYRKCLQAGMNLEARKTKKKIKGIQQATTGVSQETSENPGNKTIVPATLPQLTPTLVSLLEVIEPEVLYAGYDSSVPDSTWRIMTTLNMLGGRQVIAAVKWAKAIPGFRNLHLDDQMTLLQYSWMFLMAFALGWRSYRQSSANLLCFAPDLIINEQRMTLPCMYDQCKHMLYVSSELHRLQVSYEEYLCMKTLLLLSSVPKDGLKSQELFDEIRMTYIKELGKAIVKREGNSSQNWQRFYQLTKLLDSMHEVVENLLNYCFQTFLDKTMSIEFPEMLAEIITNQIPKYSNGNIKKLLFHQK

Glucocorticoid receptor [4] = biological target: T1, Glucocorticoid receptor; test: Binding affinity to glucocorticoid receptor (unknown origin) by fluorescence polarization competitive binding assay
Rattus norvegicus [5] = test: Antiinflammatory activity against ovalbumin-induced airway allergic Brown-Norway rat model assessed as decrease of eosinophils in bronchoalveolar lavage fluid at 11 mg/kg administered intranasally as dry powder measured on day 29 after ovalbumin challenge (reference value: 53.1%); format: functional, Lung; design: scale not given: the % may be the effect or the level left
Rattus norvegicus [6] = test: Antiinflammatory activity against ovalbumin-induced airway allergic Brown-Norway rat model assessed as decrease of macrophages in bronchoalveolar lavage fluid at 11 mg/kg administered intranasally as dry powder measured on day 29 after ovalbumin challenge; format: functional, organism-based; design: dose 11 mg/kg; conditions: Lung
Rattus norvegicus [7] = test: Antiinflammatory activity against ovalbumin-induced airway allergic Brown-Norway rat model assessed as decrease of neutrophils in bronchoalveolar lavage fluid at 11 mg/kg administered intranasally as dry powder measured on day 29 after ovalbumin challenge; format: functional, organism-based; design: dose 11 mg/kg

| SMILES | EC50 (Glucocorticoid receptor [3]) | EC50 (Glucocorticoid receptor [4]) | also measured |
| --- | --- | --- | --- |
| C[C@@H]1C[C@H]2[C@@H]3CCC4=CC(=O)C=C[C@]4(C)[C@@]3(F)[C@@H](O)C[C@]2(C)[C@@]1(O)C(=O)CO [DEXAMETHASONE] | – | – | Drug uptake [1]: Not Active; Drug uptake [2]: Not Active |
| CC[C@H]1OC(=O)[C@H](C)[C@@H](O[C@H]2C[C@@](C)(OC)[C@@H](O)[C@H](C)O2)[C@H](C)[C@@H](O[C@@H]2O[C@H](C)C[C@H](N(C)C)[C@H]2O)[C@](C)(O)C[C@@H](C)CN(CCCNC(=O)[C@@]2(O)[C@H](C)C[C@H]3[C@@H]4C[C@H](F)C5=CC(=O)C=C[C@]5(C)[C@H]4[C@@H](O)C[C@@]32C)[C@H](C)[C@@H](O)[C@]1(C)O | > 25 µM | 1.44 µM | – |
| CC[C@H]1OC(=O)[C@H](C)[C@@H](O[C@H]2C[C@@](C)(OC)[C@@H](O)[C@H](C)O2)[C@H](C)[C@@H](O[C@@H]2O[C@H](C)C[C@H](N(C)C)[C@H]2O)[C@](C)(O)C[C@@H](C)CN(CCCNC(=O)[C@H]2[C@H](C)C[C@H]3[C@@H]4C[C@H](F)C5=CC(=O)C=C[C@]5(C)[C@@]4(F)[C@@H](O)C[C@@]32C)[C@H](C)[C@@H](O)[C@]1(C)O | 0.53 µM | 0.09 µM | – |
| CC[C@H]1OC(=O)[C@H](C)[C@@H](O)[C@H](C)[C@@H](O[C@@H]2O[C@H](C)C[C@H](N(C)C)[C@H]2O)[C@](C)(O)C[C@@H](C)CN(CCCNC(=O)[C@@]2(O)[C@H](C)C[C@H]3[C@@H]4C[C@H](F)C5=CC(=O)C=C[C@]5(C)[C@H]4[C@@H](O)C[C@@]32C)[C@H](C)[C@@H](O)[C@]1(C)O | 5.91 µM | 0.55 µM | – |
| CC[C@H]1OC(=O)[C@H](C)[C@@H](O[C@H]2C[C@@](C)(OC)[C@@H](O)[C@H](C)O2)[C@H](C)[C@@H](O[C@@H]2O[C@H](C)C[C@H](N(C)C)[C@H]2O)[C@](C)(O)C[C@@H](C)CN(CCCNC(=O)[C@@]2(O)[C@H](C)C[C@H]3[C@@H]4C[C@H](F)C5=CC(=O)C=C[C@]5(C)[C@@]4(Cl)[C@@H](O)C[C@@]32C)[C@H](C)[C@@H](O)[C@]1(C)O | 3.81 µM | 1.5 µM | – |
| CCC(=O)OCC(=O)[C@@]1(OC(=O)CC)[C@@H](C)C[C@H]2[C@@H]3CCC4=CC(=O)C=C[C@]4(C)[C@@]3(Cl)[C@@H](O)C[C@@]21C [BECLOMETHASONE DIPROPIONATE] | – | – | Activity (Rattus norvegicus [5]): 43%; Activity (Rattus norvegicus [6]): inactive; Activity (Rattus norvegicus [7]): inactive |
| CC[C@H]1OC(=O)[C@H](C)[C@@H](O[C@H]2C[C@@](C)(OC)[C@@H](O)[C@H](C)O2)[C@H](C)[C@@H](O[C@@H]2O[C@H](C)C[C@H](N(C)C)[C@H]2O)[C@](C)(O)C[C@@H](C)CN(CCCNC(=O)[C@H]2CC[C@H]3[C@@H]4CCC5=CC(=O)CC[C@]5(C)[C@H]4[C@@H](O)C[C@]23C)[C@H](C)[C@@H](O)[C@]1(C)O | > 25 µM | > 10 µM | – |
| CC[C@H]1OC(=O)[C@H](C)[C@@H](O[C@H]2C[C@@](C)(OC)[C@@H](O)[C@H](C)O2)[C@H](C)[C@@H](O[C@@H]2O[C@H](C)C[C@H](N(C)C)[C@H]2O)[C@](C)(O)C[C@@H](C)CN(CCCNC(=O)[C@@]2(O)CC[C@H]3[C@@H]4CCC5=CC(=O)C=C[C@]5(C)[C@H]4[C@@H](O)C[C@@]32C)[C@H](C)[C@@H](O)[C@]1(C)O | > 25 µM | > 10 µM | – |
| CC[C@H]1OC(=O)[C@H](C)[C@@H](O[C@H]2C[C@@](C)(OC)[C@@H](O)[C@H](C)O2)[C@H](C)[C@@H](O[C@@H]2O[C@H](C)C[C@H](N(C)C)[C@H]2O)[C@](C)(O)C[C@@H](C)CN(CCCNC(=O)[C@@]2(O)[C@H](C)C[C@H]3[C@@H]4C[C@H](F)C5=CC(=O)C=C[C@]5(C)[C@@]4(F)[C@@H](O)C[C@@]32C)[C@H](C)[C@@H](O)[C@]1(C)O | > 25 µM | 0.91 µM | – |
| CC[C@H]1OC(=O)[C@H](C)[C@@H](O[C@H]2C[C@@](C)(OC)[C@@H](O)[C@H](C)O2)[C@H](C)[C@@H](O[C@@H]2O[C@H](C)C[C@H](N(C)C)[C@H]2O)[C@](C)(O)C[C@@H](C)CN(CCCNC(=O)[C@@]2(O)CC[C@H]3[C@@H]4CCC5=CC(=O)CC[C@]5(C)[C@H]4[C@@H](O)C[C@@]32C)[C@H](C)[C@@H](O)[C@]1(C)O | > 25 µM | > 10 µM | – |
| C[C@@H]1C[C@H]2[C@@H]3CCC4=CC(=O)C=C[C@]4(C)[C@@]3(F)[C@@H](O)C[C@]2(C)[C@H]1C(=O)CO [DESOXIMETASONE] | – | – | Drug uptake [1]: Not Active; Drug uptake [2]: Not Active |
| CC[C@H]1OC(=O)[C@H](C)[C@@H](O)[C@H](C)[C@@H](O[C@@H]2O[C@H](C)C[C@H](N(C)C)[C@H]2O)[C@](C)(O)C[C@@H](C)CN(CCCNC(=O)[C@H]2[C@H](C)C[C@H]3[C@@H]4CCC5=CC(=O)C=C[C@]5(C)[C@@]4(F)[C@@H](O)C[C@@]32C)[C@H](C)[C@@H](O)[C@]1(C)O | > 25 µM | 2.81 µM | – |
| CC[C@H]1OC(=O)[C@H](C)[C@@H](O[C@H]2C[C@@](C)(OC)[C@@H](O)[C@H](C)O2)[C@H](C)[C@@H](O[C@@H]2O[C@H](C)C[C@H](N(C)C)[C@H]2O)[C@](C)(O)C[C@@H](C)CN(CCCNC(=O)[C@@]2(O)C(C)C[C@H]3[C@@H]4CCC5=CC(=O)C=C[C@]5(C)[C@@]4(Cl)[C@@H](O)C[C@@]32C)[C@H](C)[C@@H](O)[C@]1(C)O (single isomer, unassigned) | > 25 µM | > 10 µM | – |
| CC[C@H]1OC(=O)[C@H](C)[C@@H](O)[C@H](C)[C@@H](O[C@@H]2O[C@H](C)C[C@H](N(C)C)[C@H]2O)[C@](C)(O)C[C@@H](C)CN(CCCNC(=O)[C@@]2(O)[C@H](C)C[C@H]3[C@@H]4C[C@H](F)C5=CC(=O)C=C[C@]5(C)[C@@]4(F)[C@@H](O)C[C@@]32C)[C@H](C)[C@@H](O)[C@]1(C)O | 3.36 µM | 0.69 µM | – |
| CC[C@H]1OC(=O)[C@H](C)[C@@H](O)[C@H](C)[C@@H](O[C@@H]2O[C@H](C)C[C@H](N(C)C)[C@H]2O)[C@](C)(O)C[C@@H](C)CN(CCCNC(=O)[C@@]2(O)[C@H](C)C[C@H]3[C@@H]4C[C@H](F)C5=CC(=O)C=C[C@]5(C)[C@@]4(Cl)[C@@H](O)C[C@@]32C)[C@H](C)[C@@H](O)[C@]1(C)O | 1.68 µM | 0.35 µM | – |
| CC[C@H]1OC(=O)[C@H](C)[C@@H](O[C@H]2C[C@@](C)(OC)[C@@H](O)[C@H](C)O2)[C@H](C)[C@@H](O[C@@H]2O[C@H](C)C[C@H](N(C)C)[C@H]2O)[C@](C)(O)C[C@@H](C)CN(CCCNC(=O)[C@@]2(O)[C@H](C)C[C@H]3[C@@H]4CCC5=CC(=O)C=C[C@]5(C)[C@@]4(F)[C@@H](O)C[C@@]32C)[C@H](C)[C@@H](O)[C@]1(C)O | 23 µM | 2.09 µM | – |
| CC[C@H]1OC(=O)[C@H](C)[C@@H](O)[C@H](C)[C@@H](O[C@@H]2O[C@H](C)C[C@H](N(C)C)[C@H]2O)[C@](C)(O)C[C@@H](C)CN(CCCNC(=O)[C@@]2(O)[C@H](C)C[C@H]3[C@@H]4CCC5=CC(=O)CC[C@]5(C)[C@H]4[C@@H](O)C[C@@]32C)[C@H](C)[C@@H](O)[C@]1(C)O | > 25 µM | 6.2 µM | – |
